Assay results reported in ChEMBL document CHEMBL3525966, “Compartmental and enzyme kinetic modeling to elucidate the biotransformation pathway of a centrally acting antitrypanosomal prodrug” (Drug Metab Dispos, 2013).

Assays:
[1] = biological target: T1, Cytochrome P450 4F2 (Homo sapiens, UniProt P78329); test: Prodrug conversion assessed as human recombinant CYP4F2-mediated (Z)-N'-hydroxy-6-(5-(5-((Z)-N'-methoxycarbamimidoyl)pyridin-2-yl)furan-2-yl) nicotinimidamide formation at 5 uM after 180 mins incubation by HPLC-UV chromatogram; assay type: ADME; conditions: recombinant enzyme, 15 min, in the assay text read “15 mins” for “180 mins”
T1 sequence (P78329 whole entry): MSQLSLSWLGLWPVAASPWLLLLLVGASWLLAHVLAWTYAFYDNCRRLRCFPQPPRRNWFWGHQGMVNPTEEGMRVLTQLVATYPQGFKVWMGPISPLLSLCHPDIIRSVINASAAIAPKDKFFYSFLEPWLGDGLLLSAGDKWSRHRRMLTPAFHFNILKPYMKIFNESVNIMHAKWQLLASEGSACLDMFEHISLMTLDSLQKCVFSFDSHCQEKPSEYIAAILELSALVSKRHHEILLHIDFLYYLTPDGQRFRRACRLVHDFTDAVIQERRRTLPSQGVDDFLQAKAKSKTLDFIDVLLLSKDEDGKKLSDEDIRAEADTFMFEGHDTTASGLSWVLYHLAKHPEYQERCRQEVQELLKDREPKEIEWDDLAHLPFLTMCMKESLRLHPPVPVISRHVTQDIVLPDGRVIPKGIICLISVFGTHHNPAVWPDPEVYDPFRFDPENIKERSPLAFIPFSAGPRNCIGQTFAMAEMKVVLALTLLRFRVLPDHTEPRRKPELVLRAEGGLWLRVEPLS
Procedure, shortened: (§1)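 Insect-cell-expressed human or rat P450 (with NADPH-P450 reductase, some also with cytochrome b5) at 0.1 pmol/µL in 100 mM potassium phosphate pH 7.4 with 10 mM MgCl2. DB868 (for M1) or M1 (for M2) was added at 5 µM (0.5% DMSO) and started with 2 mM NADPH. Stopped after 15 min with ice-cold acetonitrile, then HPLC-UV. Duplicate incubations.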

[2] = tested on: Trypanosoma brucei rhodesiense; test: Antitrypanosomal activity against Trypanosoma brucei rhodesiense STIB900 infected po dosed mouse model; assay type: functional
[3] = Drug metabolism in sandwich-cultured rat hepatocytes assessed as fold increase in DB829 at 10 uM after 2 hrs of incubation by HPLC-MS/MS analysis; assay type: ADME, cell-based, Hepatocyte
Procedure, shortened: (§2)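 Sandwich-cultured hepatocytes were used on day 5 (human) or day 4 (rat) and rinsed with warm phenol-red-free DMEM. They were then exposed to 10 µM DB868 (0.1–0.2% DMSO) at 37°C. Medium and methanol/water cell lysates were collected at 0.5, 2, 4 and 24 h. Analytes were quantified by HPLC/MS/MS with deuterated internal standards; protein by Bradford. Replicates: 6 (human) or 4 (rat).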

[4] = biological target: T2, Cytochrome P450 1A2 (Homo sapiens, UniProt P05177); test: Prodrug conversion assessed as human recombinant CYP1A2-mediated (3Z,3'Z)-6,6'-(furan-2,5-diyl)bis(N'-hydroxynicotinimidamide) formation at 5 uM after 180 mins incubation by HPLC-UV chromatogram; assay type: ADME; conditions: recombinant enzyme, 15 min, in the assay text read “15 mins” for “180 mins”; procedure, shortened: as §1
T2 sequence (P05177 whole entry): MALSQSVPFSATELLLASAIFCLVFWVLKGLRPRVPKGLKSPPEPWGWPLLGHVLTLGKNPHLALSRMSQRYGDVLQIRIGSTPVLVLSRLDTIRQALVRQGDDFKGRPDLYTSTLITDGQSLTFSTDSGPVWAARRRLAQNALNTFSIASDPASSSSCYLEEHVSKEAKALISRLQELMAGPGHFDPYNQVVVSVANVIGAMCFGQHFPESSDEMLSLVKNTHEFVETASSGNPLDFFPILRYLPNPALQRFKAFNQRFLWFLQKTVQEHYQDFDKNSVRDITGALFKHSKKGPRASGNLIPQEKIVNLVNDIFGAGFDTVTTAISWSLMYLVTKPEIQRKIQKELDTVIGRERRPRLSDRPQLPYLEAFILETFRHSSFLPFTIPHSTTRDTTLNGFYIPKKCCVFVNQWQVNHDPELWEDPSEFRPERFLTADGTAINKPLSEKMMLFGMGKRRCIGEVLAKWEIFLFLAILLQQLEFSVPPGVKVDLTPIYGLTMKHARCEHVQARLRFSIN

[5] = Biotransformation in sandwich-cultured rat hepatocytes assessed as depletion of compound at 10 uM after 4 hrs of incubation by HPLC-MS/MS analysis; assay type: ADME, cell-based, Hepatocyte; conditions: read-out: Drug metabolism; procedure, shortened: as §2
[6] = tested on: Liver microsome; test: Intrinsic clearance in human liver microsomes assessed as (Z)-N'-hydroxy-6-(5-(5-((Z)-N'-methoxycarbamimidoyl)pyridin-2-yl)furan-2-yl nicotinimidamide formation measured per mg of protein by HPLC-MS/MS analysis; assay type: ADME
Procedure, shortened: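 M1 formation kinetics: HLM or RLM (0.5 mg/mL) in phosphate pH 7.4 with MgCl2, DB868 0.1–100 µM, started with 2 mM NADPH. Run 5 min (HLM) or 10 min (RLM) under initial-rate conditions (<20% consumption) in triplicate. Quantified by HPLC/MS/MS with d6-DB868 internal standard. Fitted to a one-enzyme (HLM) or two-enzyme (RLM) Michaelis–Menten model; Clint = Vmax/Km.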

[7] = tested on: Liver microsome; test: Prodrug conversion in rat liver microsomes assessed as elution time at 10 uM after 180 mins incubation by HPLC-UV chromatography; assay type: ADME; conditions: 3 h
Procedure, shortened: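 HLM or RLM (0.5 mg/mL) were incubated in triplicate in 100 mM phosphate pH 7.4 with 10 mM MgCl2 and an NADPH-regenerating system (1 mM NADP+, glucose 6-phosphate, G6PDH). DB868 was 10 µM. Sampled up to 180 min. Prodrug and metabolites were measured by HPLC-UV at 359 nm and expressed relative to initial prodrug; DB829 LLOQ 50 nM.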

[8] = biological target: T3, Cytochrome P450 4F1 (Rattus norvegicus, UniProt P33274); test: Prodrug conversion assessed as rat purified CYP4F1-mediated (Z)-N'-hydroxy-6-(5-(5-((Z)-N'-methoxycarbamimidoyl)pyridin-2-yl)furan-2-yl) nicotinimidamide formation at 5 uM after 30 mins incubation by HPLC-UV chromatogram; conditions: purified enzyme
T3 sequence (P33274 whole entry): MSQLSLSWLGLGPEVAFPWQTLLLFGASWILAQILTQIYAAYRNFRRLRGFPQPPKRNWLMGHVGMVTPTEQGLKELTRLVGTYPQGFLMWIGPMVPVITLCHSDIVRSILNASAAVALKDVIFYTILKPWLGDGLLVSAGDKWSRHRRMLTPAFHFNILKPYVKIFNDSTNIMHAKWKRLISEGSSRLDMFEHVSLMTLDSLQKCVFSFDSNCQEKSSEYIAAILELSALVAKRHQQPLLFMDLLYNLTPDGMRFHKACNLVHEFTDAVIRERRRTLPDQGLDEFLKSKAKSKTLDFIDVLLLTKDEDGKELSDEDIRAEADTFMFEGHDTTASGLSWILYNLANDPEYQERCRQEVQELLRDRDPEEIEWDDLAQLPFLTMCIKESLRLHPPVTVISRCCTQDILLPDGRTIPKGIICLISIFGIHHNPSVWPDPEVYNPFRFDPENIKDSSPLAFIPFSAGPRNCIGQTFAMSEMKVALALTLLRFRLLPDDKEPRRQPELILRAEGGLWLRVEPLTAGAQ

Drug metabolism [1]: metabolite_detected
fold change (FC) [3]: 23
Drug metabolism [4]: metabolite_detected
metabolised at 4 h, 10 µM [5]: 50%
CLint [6]: 31 µL/min/mg
Retention_time [7]: 18.5 min
Drug metabolism [8]: metabolite_detected
Compound: CO/N=C(\N)c1ccc(-c2ccc(-c3ccc(/C(N)=N/OC)cn3)o2)nc1.Cl
Activity [2]: 100%
